Test results reported in ChEMBL document CHEMBL2151003, “Synthesis and antitumor activity of ring A modified glycyrrhetinic acid derivatives” (Eur J Med Chem, 2011).
Active and inactive are the calls of the source. The rule behind the calls is not given here.

Tests used:
A549 [1] = experiment: Cytotoxicity against human A549 cells after 96 hrs by SRB assay; assay type: functional, cell-based
Method in brief: (§1)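 Monolayer cultures in RPMI 1640 with 10% heat-inactivated FBS and penicillin/streptomycin, 37 °C, 5% CO2. Exponentially growing cells were seeded, then treated 24 h later with serial dilutions (0–30 µM; DMSO or DMF ≤0.5% final) for 96 h. Cells were fixed with 10% TCA at 4 °C, stained with 0.4% SRB and solubilized in 10 mM Tris base; A570 was read. IC50 came from semi-log dose–response curves, ≥3 independent experiments.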

[2] = Cytotoxicity against human 518A2 cells after 96 hrs by SRB assay; assay type: functional, cell-based; method in brief: as §1
8505C = experiment: Cytotoxicity against human 8505C cells after 96 hrs by SRB assay; assay type: functional, cell-based; method in brief: as §1
A549 [3] = experiment: Induction of apoptosis in human A549 cells assessed as apoptotic effect at 8 uM after 24 to 48 hrs by trypan blue cell counting analysis; assay type: functional
Method in brief: (§2)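 A549 cells (approx. 500,000 per flask) were grown 24 h, then given compound-containing medium for about 24–48 h. Collected cells were pelleted, washed in PBS and mixed 1:1 with 0.4% trypan blue in PBS, pH 7.2. An automated counter distinguished cells with intact and with damaged membranes. Results are % apoptosis ± standard error, 6 experiments each.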

A549 [4] = experiment: Induction of apoptosis in human A549 cells assessed as appearance of green fluorescent cells at 8 uM after 24 to 48 hrs by acridine orange/ethidium bromide staining based fluorescence microscopy; assay type: functional, cell-based
Method in brief: (§3)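 Approx. 500,000 A549 cells per flask were grown 24 h, then exposed to compound-containing medium for 24–48 h. Cells from the supernatant were pelleted, washed and resuspended in PBS, mixed with AO/EB and examined by fluorescence microscopy. Green fluorescence was scored as apoptotic and red nuclei as necrotic; the read-out is qualitative.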

[5] = Cytotoxicity against human Lipo cells after 96 hrs by SRB assay; assay type: functional, cell-based; method in brief: as §1
DLD-1 = experiment: Cytotoxicity against human DLD1 cells after 96 hrs by SRB assay; assay type: functional, cell-based; method in brief: as §1
[6] = Cytotoxicity against human A253 cells after 96 hrs by SRB assay; assay type: functional, cell-based; method in brief: as §1
A549 [7] = experiment: Induction of apoptosis in human A549 cells assessed as apoptotic effect at 4 uM after 24 to 48 hrs by trypan blue cell counting analysis; assay type: functional; method in brief: as §2
A549 [8] = experiment: Induction of apoptosis in human A549 cells assessed as appearance of green fluorescent cells at 4 uM after 24 to 48 hrs by acridine orange/ethidium bromide staining based fluorescence microscopy; assay type: functional, cell-based; method in brief: as §3
SW-1736 = experiment: Cytotoxicity against human SW1736 cells after 96 hrs by SRB assay; assay type: functional, cell-based; method in brief: as §1
A2780 = experiment: Cytotoxicity against human A2780 cells after 96 hrs by SRB assay; assay type: functional, cell-based; method in brief: as §1
MCF7 = experiment: Cytotoxicity against human MCF7 cells after 96 hrs by SRB assay; assay type: functional, cell-based; method in brief: as §1
A549 [9] = experiment: Induction of apoptosis in human A549 cells assessed as apoptotic effect at 20 uM after 24 to 48 hrs by trypan blue cell counting analysis; assay type: functional; method in brief: as §2
A549 [10] = experiment: Induction of apoptosis in human A549 cells assessed as appearance of green fluorescent cells at 20 uM after 24 to 48 hrs by acridine orange/ethidium bromide staining based fluorescence microscopy; assay type: functional, cell-based; method in brief: as §3
HCT-116 = experiment: Cytotoxicity against human HCT116 cells after 96 hrs by SRB assay; assay type: functional, cell-based; method in brief: as §1
HCT-8 = experiment: Cytotoxicity against human HCT8 cells after 96 hrs by SRB assay; assay type: functional, cell-based
Method in brief: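 Monolayers in RPMI 1640 with 10% heat-inactivated FBS and penicillin/streptomycin, 37 °C, 5% CO2. Seeded day 0 and exposed 24 h later to serial dilutions (0–30 µM; DMSO or DMF ≤0.5% final) for 96 h. Cells were then fixed with 10% TCA at 4 °C, stained with 0.4% SRB, washed with 1% acetic acid and dissolved in 10 mM Tris, and A570 was read. IC50 from semi-log dose–response curves, ≥3 independent experiments.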

HT-29 = experiment: Cytotoxicity against human HT-29 cells after 96 hrs by SRB assay; assay type: functional, cell-based; method in brief: as §1
A-431 = experiment: Cytotoxicity against human A431 cells after 96 hrs by SRB assay; assay type: functional, cell-based; method in brief: as §1
A549 [11] = experiment: Induction of apoptosis in human A549 cells assessed as apoptotic effect at 90 uM after 24 to 48 hrs by trypan blue cell counting analysis; assay type: functional; method in brief: as §2
A549 [12] = experiment: Induction of apoptosis in human A549 cells assessed as appearance of green fluorescent cells at 60 uM after 24 to 48 hrs by acridine orange/ethidium bromide staining based fluorescence microscopy; assay type: functional, cell-based; method in brief: as §3
A549 [13] = experiment: Induction of apoptosis in human A549 cells assessed as apoptotic effect at 60 uM after 24 to 48 hrs by trypan blue cell counting analysis; assay type: functional; method in brief: as §2
A549 [14] = experiment: Induction of apoptosis in human A549 cells assessed as apoptotic effect after 24 to 48 hrs by trypan blue cell counting analysis; assay type: functional; method in brief: as §2

| SMILES | IC50 (A549 [1]) [µmol] | IC50 [2] [µmol] | IC50 (8505C) [µmol] | IC50 [5] [µmol] | IC50 (DLD-1) [µmol] | IC50 [6] [µmol] | IC50 (SW-1736) [µmol] | IC50 (A2780) [µmol] | IC50 (MCF7) [µmol] | IC50 (HCT-116) [µmol] | IC50 (HT-29) [µmol] | IC50 (A-431) [µmol] | also measured |
| --- | --- | --- | --- | --- | --- | --- | --- | --- | --- | --- | --- | --- | --- |
| CC1(C)[C@@H](OC(=O)CNCCCN)CC[C@]2(C)[C@H]3C(=O)C=C4[C@@H]5C[C@@](C)(C(=O)OCc6ccccc6)CC[C@]5(C)CC[C@@]4(C)[C@]3(C)CC[C@@H]12 | 4.74 | 5.14 | 2.07 | 2.99 | 4.96 | 1.96 | – | – | – | – | – | – | Activity (A549 [3]): 80.57%; Activity (A549 [4]): Active |
| COC(=O)[C@@]1(C)CC[C@]2(C)CC[C@]3(C)C(=CC(=O)[C@@H]4[C@@]5(C)CC[C@H](N)C(C)(C)[C@@H]5CC[C@]43C)[C@@H]2C1 | 2.51 | 2.52 | 2.45 | 2.74 | 2.56 | 2.36 | 2.62 | 3.32 | 2.47 | – | – | – | Activity (A549 [7]): 74.21%; Activity (A549 [8]): Active |
| COC(=O)[C@@]1(C)CC[C@]2(C)CC[C@]3(C)C(=CC(=O)[C@@H]4[C@@]5(C)CC[C@@H](N)C(C)(C)[C@@H]5CC[C@]43C)[C@@H]2C1 | 3.33 | 2.74 | 2.33 | 3.3 | 3.21 | 2.44 | 2.84 | 3.42 | 2.55 | – | – | – | Activity (A549 [7]): 64.88%; Activity (A549 [8]): Active |
| COC(=O)[C@@]1(C)CC[C@]2(C)CC[C@]3(C)C(=CC(=O)[C@@H]4[C@@]5(C)CC/C(=N\O)C(C)(C)[C@@H]5CC[C@]43C)[C@@H]2C1 | 17.4 | 18.93 | 17.18 | 18.34 | 10.46 | 13.56 | 13 | 6.18 | 15.95 | – | – | – | Activity (A549 [9]): 32.43%; Activity (A549 [10]): Active |
| COC(=O)[C@@]1(C)CC[C@]2(C)CC[C@]3(C)C(=CC(=O)[C@@H]4[C@@]5(C)CC[C@H](NC(=O)[C@H](C)N)C(C)(C)[C@@H]5CC[C@]43C)[C@@H]2C1 | 5.38 | 5.55 | 4.46 | 5.82 | 6.44 | 4.46 | 5.25 | 5.39 | 5.08 | – | – | – | Activity (A549 [3]): 56.77%; Activity (A549 [4]): Active |
| CC1(C)C(=O)CC[C@]2(C)[C@H]3C(=O)C=C4[C@@H]5C[C@@](C)(C(=O)O)CC[C@]5(C)CC[C@@]4(C)[C@]3(C)CC[C@@H]12 | > 30 | > 30 | – | > 30 | > 30 | > 30 | > 30 | – | > 30 | > 30 | > 30 | > 30 | IC50 (HCT-8): > 30 µmol |
| CC1(C)[C@@H](O)CC[C@]2(C)[C@H]3C(=O)C=C4[C@@H]5C[C@@](C)(C(=O)O)CC[C@]5(C)CC[C@@]4(C)[C@]3(C)CC[C@@H]12 [ENOXOLONE] | – | – | – | – | – | – | – | – | – | – | – | – | Activity (A549 [11]): 73.73% |
| CCOC(=O)[C@@]1(C)CC[C@]2(C)CC[C@]3(C)C(=CC(=O)[C@@H]4[C@@]5(C)C[C@H](F)[C@@H](O)C(C)(C)[C@@H]5CC[C@]43C)[C@@H]2C1 | > 30 | > 30 | – | > 30 | > 30 | > 30 | – | – | > 30 | > 30 | 24.72 | > 30 | Activity (A549 [12]): Active; Activity (A549 [13]): 80.32% |
| CC1(C)[C@H](O)CC[C@]2(C)[C@H]3C(=O)C=C4[C@@H]5C[C@@](C)(C(=O)O)CC[C@]5(C)CC[C@@]4(C)[C@]3(C)CC[C@@H]12 | > 30 | > 30 | – | > 30 | > 30 | > 30 | > 30 | – | > 30 | > 30 | > 30 | > 30 | IC50 (HCT-8): > 30 µmol |
| COC(=O)[C@@]1(C)CC[C@]2(C)CC[C@]3(C)C(=CC(=O)[C@@H]4[C@@]5(C)CC/C(=N\OC(=O)[C@H](C)NC(=O)OC(C)(C)C)C(C)(C)[C@@H]5CC[C@]43C)[C@@H]2C1 | 15.83 | 16.49 | 15.47 | 18.99 | 19.1 | 14.12 | 14.61 | 12.03 | 15.17 | – | – | – | Activity (A549 [14]): 68.54%; Activity (A549 [10]): Active |
